The record followed here is ChEMBL document CHEMBL4513216, “Probing the Open Global Health Chemical Diversity Library for Multistage-Active Starting Points for Next-Generation Antimalarials” (ACS Infect Dis, 2020).

Molecules are shown by their SMILES.

This data set is described as follows: Toxicity liver stage against HepG2, at 10uM. The following applies: human, HepG2-A16-CD81EGFP cells; read-out: INHIBITION
On the set-up: test concentration 10 uM, cell line HepG2-A16-CD81EGFP. Type of data set: cell-based. A digest of the protocol: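 Uninfected HepG2-A16-CD81EGFP cells, 3 × 10^3 per well, 1536-well, plated on prespotted compound at 10 μM final, parasite-free screening media added to match infected plates; puromycin 10 μM positive, DMSO 0.5% negative; run in parallel with 48 h PbLuc assay at 37 °C, 5% CO2; viability by CellTiter-Glo luminescence, normalized to controls.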
As for `O=C(NCc1ccc(F)cc1)NCC(O)(c1ccco1)C1CC1` (configuration not stated), the cytotoxicity at 10 µM was -115%.

Take `CS(=O)(=O)N1CCCC1CS(=O)(=O)c1ccccc1` (configuration not stated): the cytotoxicity at 10 µM was determined as 1.01%. The same measure for `Cc1nc(CN2CCc3nc(N4CCCC4)nc(NC(C)C)c3C2)cs1`: 2.72%; for `CC(C)N1CCc2ncn(C)c2C1C(=O)NCCN1CCCC1` (configuration not stated): -0.511%; for `Cc1cnc(N2CCc3c(CN(C)Cc4ccco4)cncc3C2)nc1`: 4.15%.

With `c1cc(CN2CC[C@H]3C[C@H](c4nc(C5CC5)cs4)O[C@@H]3C2)ccn1`, the cytotoxicity at 10 µM came to 8.81%. The result for `CCCN1Cc2cc(Br)ccc2OCC1=O` reads 3.72%; that for `CC(C)CNC(=O)c1c(-n2cnnn2)sc2c1CCCC2`, 10.8%.

For the molecule `COCCNC(=O)c1sc(Nc2ccc(Cl)cn2)nc1C`, the cytotoxicity at 10 µM came to 32.4%. The result for `COc1cccc(N2CCN(CC(O)c3cc(C)ccc3C)CC2)c1` (configuration not stated) reads 4.91%; that for `Cc1cc(NC(=O)C(C)Cn2cc(Br)cn2)no1` (configuration not stated), -2.04%. The result for `C=C/C=c1\c(=C/C)oc2c(NCc3ccccc3)nc(C)nc12` reads 24.8%. The result for `Clc1cccc(-n2cnnn2)c1N1CCCCC1` reads 17.4%. Consider `CN1CCCC(c2cncc(-c3cccc(C(F)(F)F)c3)n2)C1` (configuration not stated), for which the cytotoxicity at 10 µM was 8.92%.

On to `CCCS(=O)(=O)N1CCC(n2nc(-c3cc(C)oc3C)ccc2=O)CC1`, for which the cytotoxicity at 10 µM stood at 14.6%. The same measure for `CNc1nc(C2CCN(C(=O)CC3CCCC3)C2)nc2c1CN(C)CC2` (configuration not stated): -40.4%.

In the case of `COCc1ccc(C(=O)N2CCC(c3cc4nccnc4[nH]3)CC2)cc1`, the cytotoxicity at 10 µM is -39%. The same measure for `CNc1nc(C2CCCN2C(C)=O)nc2c1CN(C1CCCC1)CC2` (configuration not stated): -9.44%; for `Cc1cc(CNC(=O)c2cc(NC(=O)C(C)C)ccc2Cl)no1`: 13.6%. In the case of `O=C(NC(c1ccc(Cl)cc1)C(F)(F)F)c1nc(=O)[nH][nH]1` (configuration not stated), the cytotoxicity at 10 µM stood at 11.5%. On to `Cc1cccc(C)c1OCCCN1CCN(CC2CCCO2)CC1` (configuration not stated), for which the cytotoxicity at 10 µM was 9.09%.

As for `CCC(O)CN1CCN(C(=O)CCSC)CC1` (configuration not stated), the cytotoxicity at 10 µM was -3.5%. The result for `CC(=O)NC1CCCN(c2nc3ccccc3cc2CO)C1` (configuration not stated) reads -50.1%; that for `COc1ccccc1CCN(C)C(C)c1nc(-c2cccnc2)no1` (configuration not stated), -2.04%; that for `Cc1ccccc1Cc1nc(CSc2nnc(N)n2C2CC2)no1`, 18%. The same measure for `CCN(CC)CC(=O)N1CCN(CCCc2ccncc2)CC1`: -60.5%; for `Cc1cc(NC(=O)NCc2ccc(S(=O)(=O)N3CCCC3)s2)no1`: -2.24%. As to `CN(C)c1nc(N)nc(CN2CCC(c3ccccc3)CC2)n1`, the cytotoxicity at 10 µM was found to be 7.36%. The same measure for `CCOCCN1CCN(CC(=O)N2CCCC2)CC1C` (configuration not stated): -3.82%; for `CCc1nnc(C2Cc3ccccc3CN2Cc2cc(C)on2)o1` (configuration not stated): -7.77%. The same measure for `Cc1c(NCc2cccc(C#N)c2)cccc1S(=O)(=O)NC1CC1`: 42.5%; for `OCCOc1ccc(NCc2cccc3[nH]ccc23)cn1`: 0.205%. Regarding `Cc1ncccc1C(=O)NCc1ccccc1CN(C)Cc1ccco1`, the cytotoxicity at 10 µM amounted to 8.35%.

In the case of `CN1CCN(C(CNC(=O)c2ccc(Cl)cc2F)c2cccs2)CC1` (configuration not stated), the cytotoxicity at 10 µM came out at 84.6%. The same measure for `Cc1ccc(CC(=O)N2CCOCC2c2c(C)n[nH]c2C)cc1` (configuration not stated): 5.12%; for `Cn1c(CCNc2nccnc2C#N)nc2ccc(F)cc21`: -6.92%; for `O=C(C[S+]([O-])Cc1ccc(F)cc1Cl)NC1CCCC1` (configuration not stated): 9.5%.

For `Cn1c2ncccc2c(=O)n1CC(=O)NCCC1=CCCCC1`, the cytotoxicity at 10 µM was 19%. The result for `CC(NCC(N)=O)c1c(F)cccc1Cl` (configuration not stated) reads -0.725%; that for `O=C(NCCCc1nc(=O)[nH][nH]1)c1ccc(Cl)cn1`, -47.6%; that for `CO[C@H]1CN(C(=O)OC(C)(C)C)CC1NCc1ccoc1` (some centres not stated), -51.8%. The same measure for `Cc1n[nH]c(C)c1CNC(=O)N(Cc1ccccc1)CC(C)(C)O`: 1.72%; for `CN1CCN(c2ccc(CO)cc2F)CC1`: -42%; for `CCO[C@H]1CC[C@H]2[C@H]1OCCN2C(=O)c1nn(C)c2ccccc12`: 7.28%. The result for `Cc1cc(C(=O)N2CCc3nc(N4CCCC4)nc(C)c3CC2)c(C)o1` reads -108%; that for `Cc1nc2c(c(NC3CC3)n1)CCN(C(=O)C1(C#N)CC1)CC2`, -104%.

On to `Cc1ncccc1NC(=O)c1nc2c(n1C)CCN(C(=O)C1CC1)C2`, for which the cytotoxicity at 10 µM is -99.6%.

In the case of `COCCN(Cc1ccc(C)cc1)CC1CCOC1` (configuration not stated), the cytotoxicity at 10 µM was -9.06%. The result for `COc1ncc(-c2nccn2C(C)CCn2cccn2)cn1` (configuration not stated) reads 0.728%; that for `CCC(C)Oc1ccc(CNCCc2c[nH]cn2)cc1Cl` (configuration not stated), 1.09%; that for `Cc1n[nH]c(C)c1CCCNCc1cn(CCC(N)=O)c2ccccc12`, 8.45%.

Turning to `CC(c1cccs1)N(C)Cc1cnc(-c2ccccn2)nc1` (configuration not stated), the cytotoxicity at 10 µM was -6.3%.

As for `CCc1cnc(N)nc1NCCC(=O)NC1CCCCC1`, the cytotoxicity at 10 µM was -42.1%. The same measure for `O=C(N1CCOCC1)N1CCc2[nH]nc(COc3cccc(Cl)c3)c2C1`: -42.2%; for `Cc1nc2ccc(CN3CC4(CCOC4)CCC3=O)cc2[nH]1` (configuration not stated): 11.7%; for `CC(C)(C)c1nc(CN2CCc3onc(-c4cccc(F)c4)c3C2)no1`: 6.2%.

On to `COc1ccc(OC2CCN(C(=O)C3CCCN(C)C3)CC2)cc1` (configuration not stated), for which the cytotoxicity at 10 µM was -59.6%. In the case of `CC1=CC(C)(C)N(CN2C(=O)c3ccccc3C2=O)c2ccc(C)cc21`, the cytotoxicity at 10 µM is -3.49%. For the molecule `Cc1sc2nc(CCN)nc(N3CCN(S(C)(=O)=O)CC3)c2c1C`, the cytotoxicity at 10 µM was -32%.

Consider `Cc1nc(-c2cc(Cl)cc3c2OC(CN)C3)c[nH]1` (configuration not stated), for which the cytotoxicity at 10 µM was -1.11%. The result for `CC(c1cccnc1)N(C)Cc1cc(O)c2cc(F)ccc2n1` (configuration not stated) reads 10.8%; that for `CCCc1nc(NCc2c(C)nn(CCC)c2C)c2cnn(C)c2n1`, 9.66%.

Turning to `CN(Cc1cc(C2CC2)[nH]n1)C(=O)C(c1cccnc1)N1CCCC1` (configuration not stated), the cytotoxicity at 10 µM was -48.1%. The result for `Cc1ccnc(CC(C)N(C)c2cc(CN)nc(C)n2)c1` (configuration not stated) reads -48.9%; that for `O=C(Nc1nncs1)N1CCC(CCO)CC1`, -2.48%; that for `O=C1CC(c2ccc(CO)o2)c2cnn(Cc3ccco3)c2N1` (configuration not stated), 2.77%.

Take `CC(Cc1cncs1)Nc1ncnc2cccc(F)c12` (configuration not stated): the cytotoxicity at 10 µM stood at 17.5%.

As to `CN(CCc1ccccn1)C(=O)c1cn2c(n1)CNCC2`, the cytotoxicity at 10 µM was -43.5%. `Cc1ccc(-c2c(C(=O)NC3CCN(C)CC3)csc2C)cc1`: the cytotoxicity at 10 µM is -130%. `O=C(Cc1ccccc1F)NCCN1CCOCC1`: the cytotoxicity at 10 µM was -46.1%.

With `Cc1ccccc1N1CCN(c2cc(N(C)C)ncn2)C(C)C1` (configuration not stated), the cytotoxicity at 10 µM is 19.7%. `O=C1CC(c2ccccc2)c2cnn(C3CCCC3)c2N1` (configuration not stated): the cytotoxicity at 10 µM came to 1.5%.

`O=C(O)CCc1cc2n(n1)CCCN(C(=O)c1cc3ccccc3s1)C2`: the cytotoxicity at 10 µM was found to be 0.45%. With `COc1ccc2cc(C3CN(C(=O)C4CCOCC4)CCO3)ccc2c1` (configuration not stated), the cytotoxicity at 10 µM was -8.68%.

For `CC(O)CN1CCN(C(=O)c2cc3ccccc3n2C)CC1` (configuration not stated), the cytotoxicity at 10 µM was 2.99%. The same measure for `CCc1nc(CN(C(C)=O)C2CCN(CCc3ccncc3)C2)no1` (configuration not stated): -22.3%; for `COc1cc(C(=O)N2CCCS2(=O)=O)ccc1OC(C)C`: -17.6%; for `COC(=O)c1cccn1C1CCN(Cc2cnc3ccccn23)CC1`: -8.86%. In the case of `Cc1nn(CC(C)C)c(N(C)C)c1CNCc1cc2ccccc2[nH]1`, the cytotoxicity at 10 µM is -2.77%. Take `COc1cccc(-n2nnc(C(=O)N3CCN(C)CC3C)c2C)c1` (configuration not stated): the cytotoxicity at 10 µM is -4.05%. As for `Cn1cc(CC(=O)N2CCC(Nc3cccnn3)CC2)c2ccccc21`, the cytotoxicity at 10 µM is -9.24%.

As to `CCNCc1ccc(OCc2ccc3c(c2)OCCO3)cc1`, the cytotoxicity at 10 µM amounted to 2.44%. The same measure for `Cc1ccc(CN2Cc3ccccc3OC3(CCC(CO)CC3)C2)s1` (configuration not stated): -3.11%; for `Cc1cc(C(=O)N2CCn3cc(CN4CCOCC4)nc3C2)no1`: -75.7%.

Consider `Cc1ccc(S(=O)(=O)N2CCc3nc(C4CCNCC4)ncc3C2)cc1`, for which the cytotoxicity at 10 µM was -3.24%. The result for `O=C(NCc1ccco1)[C@@H]1CCO[C@@H]2CCN(CC3CC3)C[C@@H]21` reads -78.7%; that for `Cn1cc(N2CCC3(CCCN(Cc4ccc(F)cc4)C3)C2=O)cn1` (configuration not stated), -73.4%; that for `CO[C@@H]1CC[C@H]2[C@H]1OCCN2C(=O)c1ccc(C)nc1`, -143%. The same measure for `FC1(F)CCN(Cc2cccnc2)CC12CCN(c1ccccn1)C2` (configuration not stated): 23%; for `O=C(c1cc[nH]n1)N1CCc2onc(COc3cccnc3)c2C1`: -70.3%; for `O=C(CCC1CCCC1)NCCn1nc(C2CCNC2)c2nccnc21` (configuration not stated): 6.28%.

In the case of `CC(=O)N1CCCCCC1C1CCN(Cc2nnc(C(C)(C)C)o2)CC1` (configuration not stated), the cytotoxicity at 10 µM was -42.3%. The same measure for `c1cc(COC[C@@H]2CCC[C@@]23CNCCO3)ccn1`: 1.26%; for `Cc1ccc(CN2CCC3(CC2)CN(c2ccccc2)C(=O)CO3)o1`: -116%; for `Cc1cccc(N2CC[C@@H]3CN(Cc4csc(C)n4)CCO[C@@H]3C2)n1`: -4.51%. The result for `CC(C)Cn1cc2nc(N3CCC(O)CC3)[nH]cc-2c1=O` reads 5.92%; that for `CCN(CC)c1ccc(C2c3c(n[nH]c3C)N=C3COC(=O)C32)cc1` (configuration not stated), 4.33%.
